Measured values published in ChEMBL document CHEMBL4513216, “Probing the Open Global Health Chemical Diversity Library for Multistage-Active Starting Points for Next-Generation Antimalarials” (ACS Infect Dis, 2020).

Test: Toxicity liver stage against HepG2, at 10uM
Type: cell-based
Design: test concentration 10 uM, cell line HepG2-A16-CD81EGFP
Details: human, HepG2-A16-CD81EGFP cells; read-out: INHIBITION
In short: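 Uninfected HepG2-A16-CD81EGFP cells, 3 × 10^3 per well, 1536-well, plated on prespotted compound at 10 μM final, parasite-free screening media added to match infected plates; puromycin 10 μM positive, DMSO 0.5% negative; run in parallel with 48 h PbLuc assay at 37 °C, 5% CO2; viability by CellTiter-Glo luminescence, normalized to controls.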

| SMILES | cytotoxicity at 10 µM [%] |
| --- | --- |
| CC(C)Oc1ccc(C(=O)Nc2nncs2)cn1 | -7.94 |
| COc1ccc(-c2cc(CC3(NCc4ccc(C)o4)COC3)no2)cc1 | -5.88 |
| O=C(NCCS(=O)(=O)N1CCN(c2ncccn2)CC1)C1CC1 | -4.15 |
| O=S(=O)(Cc1ccc(F)cc1)N1CCN(CC(O)C2CC2)CC1 (stereo not drawn) | 4.77 |
| O=C1CC(NS(=O)(=O)c2ccc(F)c(Cl)c2)CN1 (stereo not drawn) | 6.32 |
| COCC1CN(C(=O)Cc2ccccn2)Cc2ncn(C)c21 (stereo not drawn) | 1.73 |
| COCC(=O)N1CC[C@H]2C[C@H](c3nnc(C4CC4)o3)O[C@@H]2C1 | 4.85 |
| CC1c2ncc(Cn3cncn3)n2CCN1C(=O)c1cscn1 (stereo not drawn) | -17.5 |
| CN1CCN(C[C@@H]2OC[C@H]3CN(Cc4ccncc4)CC[C@H]32)CC1 | 1.96 |
| CC(C)(C)c1noc(-c2ccnc(-n3cnc(C(=O)O)c3)c2)n1 | 5.41 |
| O=C1CSC(c2ccc3c(c2)OCO3)c2cn[nH]c2N1 (stereo not drawn) | 4.29 |
| CNC(=O)c1cc2c(nc1NCC(C)C)CCN(S(=O)(=O)C1CC1)CC2 | -4.88 |
| CCCn1nccc1C(=O)Nc1ncc(C)s1 | 8.05 |
| O=c1c2cc3c(cc2nnn1Cc1cccc(F)c1)OCCO3 | 6.39 |
| CCCc1nc(N(C)Cc2ccco2)c2c(n1)c(C)nn2CC | 16.9 |
| Cc1nn(C)c(C)c1CN(C)c1nc(C2CC2)nc2c(C)nn(C)c12 | 3.98 |
| COCCCNC(=O)c1nnsc1-c1ccccc1 | 5.09 |
| Cc1cn[nH]c1C1COCCN1C(=O)c1ccc2c(c1)CCCC2 (stereo not drawn) | -0.21 |
| Cc1cc(N2CCCC(O)(CN(C)C(=O)CCN)C2)c2cnccc2n1 (stereo not drawn) | -1.49 |
| Cn1cc(C2=NOC(C(=O)NC3(c4ccccc4)CCCC3)C2)cn1 (stereo not drawn) | -0.34 |
| Cc1cc(O)cc(C2CCCN2C(=O)c2ccn(C)n2)n1 (stereo not drawn) | -2.82 |
| Fc1cccc(CN2CCC(c3noc(-c4ccccn4)n3)CC2)c1F | -12.8 |
| Cc1cnc(C2(C)CCN(Cc3cscn3)CC2)s1 | -22.5 |

| SMILES | cytotoxicity at 10 µM [%] |
| --- | --- |
| Cc1nn(C)c(C)c1-c1cnc(C2CCCN(S(C)(=O)=O)C2)cn1 (stereo not drawn) | -11.3 |
| Cc1ccc(CN2CCCC(c3cncc(C)n3)C2)cn1 (stereo not drawn) | -9.35 |
| Cc1ncsc1-c1nnc(C2CCN(Cc3cccc(Cl)c3)CC2)o1 | -8.19 |
| CCc1ccc(S(=O)(=O)Nc2ccncc2)s1 | 0.453 |
| CC(CNC(=O)c1cccc(-n2cccn2)n1)Cn1ccnc1 (stereo not drawn) | 7.73 |
| O=C(NC(CC(F)(F)F)c1ccc(Cl)cc1)c1nc(=O)[nH][nH]1 (stereo not drawn) | -5.11 |
| CC(C#N)CN(C)C(=O)CCNC(=O)C(C)(C)C (stereo not drawn) | 0.843 |
| C=C(C)Cn1cc(C(N)=O)nc1C1CC1 | 14.5 |
| CCC1COCCN1C(=O)CNC(=O)c1ccc2c(c1)CCC2 (stereo not drawn) | 8.08 |
| OCCN1CCN(Cc2cn(-c3ccccc3)nn2)CC1 | 1.42 |
| CCN(CC)CCCC(C)NC(=O)c1cccnc1-n1cccn1 (stereo not drawn) | -0.595 |
| O=C(NC1CCN(C2CC2)CC1)c1cn(-c2ccc(Cl)cc2)nn1 | -2.87 |
| CC(C)N1CCC(NC(=O)NCc2ccccc2)CC1 | 5.89 |
| NS(=O)(=O)CCN1CCN(c2cc(F)ccc2F)CC1 | -14.4 |
| Cc1nnc2n1CCN(CC(=O)NC(C)c1cc3ccccc3o1)C2 (stereo not drawn) | -9.79 |
| CC(C)OCCNC1(c2ccc(Cl)cc2)CCOCC1 | 5.5 |
| O=C(NCc1ccccc1Cn1ccnc1)N1CCSCC1 | 3.9 |
| CC(C)N1CCCC(N2CCOC3(CCCC3)C2)C1=O (stereo not drawn) | -7.33 |
| O=C(c1cnn(-c2ccccc2)c1)N1CCN(c2cnccn2)CC1 | 5.37 |
| CC(C)C(=O)Nc1cc(C(C)(C)C)nn1-c1ccccn1 | -4.1 |
| CNS(=O)(=O)CCCn1nnc(-c2ccc(F)c(C)c2)n1 | -1.52 |
| Cc1nnc2n1CCN(C(=O)c1cn(-c3ccc(F)cc3)nn1)C2 | -149 |
| Cc1nc(C)n(CC2CCCN2CC(=O)Nc2cccnc2)n1 (stereo not drawn) | 2.04 |

| SMILES | cytotoxicity at 10 µM [%] |
| --- | --- |
| Cc1nn(C)c(C)c1NC(=O)CN1CCCC1c1noc(C(C)C)n1 (stereo not drawn) | -1.08 |
| CN(C)S(=O)(=O)Nc1ccc(-n2nccc2C(F)(F)F)cc1 | 5.65 |
| CC(=O)N1CCCC1c1cccc(C)c1C (stereo not drawn) | 10.8 |
| CN(Cc1ncnn1C)c1ccnc(Cc2ccccc2)n1 | -1.92 |
| CS(=O)(=O)CCCC(=O)N1CCN(CC2CC2)c2ccccc21 | -3.2 |
| COc1ccccc1C(C)CC(=O)N1CCCS1(=O)=O (stereo not drawn) | -11.6 |
| CCc1ccc(CN(C(=O)CCn2cc(S(N)(=O)=O)cn2)C2CC2)cc1 | 6.37 |
| CN(Cc1cccc(OC(F)(F)F)c1)Cc1cnn(C)c1 | -3.41 |
| CCC(CC)CS(=O)(=O)NC(=O)C1CCCC1 | -13.3 |
| COc1ccc2c(ccn2CC(=O)N2CCCC2Cn2cccn2)c1 (stereo not drawn) | -0.429 |
| CC(C)N(C(=O)CCc1cccc(F)c1)C1CCOCC1 | -5.21 |
| CC(=O)N(C)Cc1cccc(NC(=O)N(C)CCc2cccs2)c1 | -2.67 |
| CC1(CNC(=O)NCc2ccsc2)CCCS1 (stereo not drawn) | 1.82 |
| CC(C)CCNC(=O)c1ccc(-c2ccco2)[nH]c1=O | -9.62 |
| COc1ccc(NC(=O)N2CCN(c3ncccn3)CC2)cn1 | 1 |
| O=C(NC1CCCN(c2ncccn2)C1)c1ccoc1 (stereo not drawn) | -4.56 |
| CN(Cc1cnn(C)c1)C(=O)Cn1c(CS(C)(=O)=O)nc2ccccc21 | 1.05 |
| COCCOCC(=O)Nc1ccc(Br)cc1F | -10.5 |
| CCN(CC)C(=O)c1ccc(-c2ccsc2)nc1C | -13.4 |
| CN(C)C(=O)c1ccc(-c2cccc3c2CCNC3)o1 | -0.537 |
| Cc1nc(C(C)C)sc1C(=O)N1CCN(C2CN3CCC2CC3)CC1 (stereo not drawn) | 3.79 |
| CC(C)=CCN1CCN(C(=O)c2cc(C)n[nH]2)[C@H]2CS(=O)(=O)C[C@H]21 | -6.9 |
| NC(=O)c1ccc(-c2nc3c(c(=O)[nH]2)CCNC3)cc1 | 1.37 |

| SMILES | cytotoxicity at 10 µM [%] |
| --- | --- |
| CC(C)Oc1ccc(CN2CCN3CCN(C)CC3C2)cc1CO (stereo not drawn) | -3.42 |
| O=C(c1cccc(C2CCNC2)c1)N1CCC(c2ncc[nH]2)CC1 (stereo not drawn) | -5.03 |
| CCn1c(C2CCCNC2)nn(CCn2cncn2)c1=O (stereo not drawn) | -18.1 |
| Cc1c[nH]c(CN2CCN(C)C3(CCC(=O)N(CC4CC4)CC3)C2)n1 (stereo not drawn) | -5.54 |
| CN(CC1(CO)CCC1)C(=O)c1cc(COc2ccccc2F)[nH]n1 | 12.1 |
| COC[C@H]1CCC[C@H]1Nc1ncnc2c1CCNCC2 | -11.2 |
| CCOc1ccc(C(=O)N2Cc3cnc(CC)nc3C2)o1 | 3.34 |
| CSCCC(=O)N1CCC(c2nccn2Cc2cscn2)CC1 | 1.41 |
| Cc1ccc(C(C(=O)NCCc2nc(C)cc(C)n2)N(C)C)cc1 (stereo not drawn) | -1.3 |
| CSCCC1CC(=O)Nc2cc(O)c(C)cc21 (stereo not drawn) | 1.97 |
| CCn1ccnc1CNC1CC(=O)N(CCc2cccc(Cl)c2)C1 (stereo not drawn) | -127 |
| CC(C1CCN(Cc2ccc(N(C)C)nc2)CC1)N(C)C (stereo not drawn) | -1.75 |
| CCN(CCc1nc2cc(C)ccc2[nH]1)C(=O)[C@@H](N)COC | -2.64 |
| Cc1ccc2c(c1)c(CNC(=O)C1CC(=O)N(C3CC3)C1)nn2C (stereo not drawn) | -0.502 |
| Cc1nc(CN2CC(Cc3ccccc3)CC2=O)no1 (stereo not drawn) | 2.42 |
| C/C=C(\C)CN1C[C@H](NC(=O)c2cnc(O)cn2)C[C@H]1C(=O)NCC | 7.31 |
| CN1CCCN(C[C@@H]2CN(C(=O)CC3CCC3)C[C@@H]2CO)CC1 | -9.11 |
| Cc1ccc2c(c1)c(CNC(=O)C1CCN(C(C)C)CC1)nn2C | -14.8 |
| CC(CC#N)n1ccc(C(F)(F)F)n1 (stereo not drawn) | -8.88 |
| CCN(C(C)=O)c1nc(CN2CCCC2Cn2cncn2)cs1 (stereo not drawn) | -5.15 |
| CCOc1ccc(Cl)c(C(=O)N2CCN(C(=O)OC)CC2)n1 | -6.33 |
| C=C(C)CN1CCC(NC(=O)c2scnc2C)CC1 | -6.35 |
| Cc1cc(C)n(CC2CCCN2C(=O)c2cn[nH]c2C)n1 (stereo not drawn) | -11.6 |

| SMILES | cytotoxicity at 10 µM [%] |
| --- | --- |
| CC(=O)N(Cc1ncc(C(C)C)o1)C1CCN(CCC#N)C1 (stereo not drawn) | -6.39 |
| C1CC(c2nnc(CN3CCCC3c3noc(C4CC4)n3)o2)C1 (stereo not drawn) | -7.77 |
| O=C(NCc1csc(Br)c1)N1CCOCC1 | -7.45 |
| CC(=O)N(Cc1noc(C2CC2)n1)C1CCN(Cc2ccccc2)C1 (stereo not drawn) | -5.59 |
| Cc1cc(C(=O)N2CCCN(Cc3nccn3C(C)C)CC2)no1 | -2.72 |
| Cc1noc(C2CCN(C(=O)CCc3ccccn3)CC2)n1 | -3.25 |
| Cc1noc2ncc(C(=O)NCC3CCCOC3)cc12 (stereo not drawn) | -8.42 |
| Cc1cccnc1NC(=O)N(CCO)Cc1ccsc1 | -11.3 |
| CCOc1cccc2c1OCC(C(=O)NS(=O)(=O)c1c(C)noc1C)=C2 | -12.1 |
| CC(C)c1cnc(CN(C)C2CCN(CCn3cc(C#N)cn3)C2)o1 (stereo not drawn) | -4.98 |
| COc1c(CNCc2cccc(CS(C)(=O)=O)c2)c(C)nn1C | -5.6 |
| COC(=O)c1cc(C(=O)N2CCCCCC2)n(-c2ccccc2)n1 | -5.33 |
| OC(CN1CCN(Cc2nnc(C3CC3)o2)CC1)c1ccccc1 (stereo not drawn) | -6.82 |
| Fc1cccc(-n2ccc(CN3CCCCC3Cn3cncn3)n2)c1 (stereo not drawn) | -3.81 |
| Cc1cc(C)n(CC2CCCN2CC(=O)NC2CCOCC2)n1 (stereo not drawn) | -5.23 |
| CC(NCc1ccc(OCC(N)=O)cc1)c1ccc(Cl)c(Cl)c1 (stereo not drawn) | -5.25 |
| c1ccc(CN2CCC3(CC2)CN(c2ccccn2)CCO3)nc1 | -6.38 |
| CN1CCC2(COCc3cnc(-c4ccccc4)nc32)C1 (stereo not drawn) | -1.5 |
| CCO[C@@H]1CN(Cc2scnc2C)[C@@H]2CCCO[C@@H]21 | -151 |
| CCC(=O)N1CCC2(CCN(Cc3cccc(F)c3)CC2)CC1 | -4.82 |
| CS(=O)(=O)N1C[C@H]2CC[C@@H](C1)N(CCC(=O)NCc1ccccc1F)C2 | -11 |
